In brackets after ≈: the same amount, converted by molar mass.

The values that follow come from ChEMBL document CHEMBL1123677, “Structure-activity studies of 5-[[4-(4,5-dihydro-2-oxazolyl) phenoxy]alkyl]-3-methylisoxazoles: inhibitors of picornavirus uncoating” (J Med Chem, 1987).

In experiment [1] the test system is rhinovirus A2. The experiment can be described thus: Antirhinovirus activity was assessed and the maximum testable concentration that causes no apparent effects on the cell monolayers was determined against HRV-2 virus in vitro. In kind it is functional, human rhinovirus type 2.
A further experiment relates to Human rhinovirus sp. The experiment can be described thus: Mean of MIC's was determined for the five types of virus like HRV-2, HRV-1A,HRV-22,HRV-41 and HRV-50. In kind it is functional. In outline:
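MIC measured by plaque reduction against HRV-2 first. The value is the mean of the MICs across these five serotypes.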

The subject of experiment [2] is rhinovirus A2. The experiment can be described thus: Antiviral activity determined by ability to inhibit the HRV-2( human rhinovirus type -2) virus by plaque reduction assay in vitro. In kind it is functional. Conditions: Rhinovirus A. The gist of the method: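 Plaque reduction assay against human rhinovirus type 2 (HRV-2), following an earlier reported method. The value is the MIC, the minimum inhibitory concentration.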
In general terms: Plaques are areas of infected cells; plaque reduction assays count them against a control.

The subject of experiment [3] is human rhinovirus (15-serotype panel). The experiment can be described thus: Antirhinovirus activity was determined by the ability to inhibit the growth of 80% of a panel of 15 human rhinovirus serotypes.
The test system of the next experiment is rhinovirus B14. The experiment can be described thus: Tested for antirhinoviral activity against the rhinovirus serotype 14. In kind it is functional, human rhinovirus type 14. Conditions: Rhinovirus B. The gist of the method: (§1)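 Selected compounds were tested across a 15-serotype rhinovirus panel: the five secondary serotypes plus 10 more. An MIC was recorded for each serotype. MIC80, the concentration inhibiting 80% of serotypes tested, was also derived from this panel.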

Experiment [4] relates to rhinovirus A2. The experiment can be described thus: Tested for antirhinoviral activity against the rhinovirus serotype 2. In kind it is functional, human rhinovirus type 2. Conditions: Rhinovirus A. The gist of the method:
as §1

The test system of a further experiment is rhinovirus A21. The experiment can be described thus: Tested for antirhinoviral activity against the rhinovirus serotype 21. In kind it is functional. Conditions: Rhinovirus A. In outline:
as §1

For a further experiment, the system named is rhinovirus A22. The experiment can be described thus: Tested for antirhinoviral activity against the rhinovirus serotype 22. In kind it is functional. Conditions: Rhinovirus A. In outline: as §1
For a further experiment, the system named is rhinovirus A25. The experiment can be described thus: Tested for antirhinoviral activity against the rhinovirus serotype 25. In kind it is functional. Conditions: Rhinovirus A. In outline: as §1
Another experiment deals with rhinovirus A30. The experiment can be described thus: Tested for antirhinoviral activity against the rhinovirus serotype 30. In kind it is functional. Conditions: Rhinovirus A. The gist of the method:
as §1

The subject of a further experiment is rhinovirus A41. The experiment can be described thus: Tested for antirhinoviral activity against the rhinovirus serotype 41. In kind it is functional. Conditions: Rhinovirus A. The gist of the method:
as §1

The test system of a further experiment is rhinovirus A50. The experiment can be described thus: Tested for antirhinoviral activity against the rhinovirus serotype 50. In kind it is functional. Conditions: Rhinovirus A. In outline:
as §1

Another experiment deals with rhinovirus B6. The experiment can be described thus: Tested for antirhinoviral activity against the rhinovirus serotype 6. In kind it is functional. Conditions: Rhinovirus B. The gist of the method:
as §1

Another experiment has as its system rhinovirus A67. The experiment can be described thus: Tested for antirhinoviral activity against the rhinovirus serotype 67. In kind it is functional. Conditions: Rhinovirus A. The gist of the method: as §1
In the next experiment the test system is rhinovirus B86. The experiment can be described thus: Tested for antirhinoviral activity against the rhinovirus serotype 86. In kind it is functional. Conditions: Rhinovirus B. In outline: as §1
In a further experiment the test system is rhinovirus A89. The experiment can be described thus: Tested for antirhinoviral activity against the rhinovirus serotype 89. In kind it is functional, human rhinovirus type 89. Conditions: Rhinovirus A. In outline: as §1
In a further experiment the test system is rhinovirus A15. The experiment can be described thus: Tested for antirhinoviral activity against the rhinovirus serotype 15. Conditions: Rhinovirus A. In kind it is functional. The gist of the method:
as §1

A further experiment relates to Human rhinovirus 1A. The experiment can be described thus: Tested for antirhinoviral activity against the rhinovirus serotype 1A. In kind it is functional. The gist of the method: as §1
For another experiment, the system named is rhinovirus A1B. The experiment can be described thus: Tested for antirhinoviral activity against the rhinovirus serotype 1B. In kind it is functional, human rhinovirus type 1b. Conditions: Rhinovirus A. The gist of the method:
as §1

As for `Cc1cc(CCCCCOc2ccc(C3=NCCO3)cc2F)on1`, the MTL in the experiment on rhinovirus A2 [1] was 9.3 µM. The MIC in the experiment on Human rhinovirus sp. is > 9.3 µM; with rhinovirus A2 [2], 0.4 µM (≈ 0.133 µg/mL).
Consider `Cc1cc(CCCCCOc2ccc(C3=NCCO3)cc2C(C)C)on1`, for which, in the experiment on rhinovirus A2 [1], the MTL stood at 2.2 µM. Moreover, the MIC was > 50 µM against Human rhinovirus sp. and 0.2 µM (≈ 0.0713 µg/mL) in the experiment with rhinovirus A2 [2].
`CCC(=O)Nc1cc(C2=NCCO2)ccc1OCCCCCc1cc(C)no1`: the MTL with rhinovirus A2 [1] came out at 16 µM. For the same compound, in the experiment with rhinovirus A2 [2], the MIC came out at 7.3 µM (≈ 2.81 µg/mL).
`Cc1cc(CCCCCCOc2ccc(C3=NCCO3)cc2Cl)on1`: the MTL with rhinovirus A2 [1] was determined as 8.5 µM. In addition, the MIC in the experiment on Human rhinovirus sp. was determined as 1.4 µM (≈ 0.508 µg/mL); in the experiment with rhinovirus A2 [2] it was 0.06 µM (≈ 0.0218 µg/mL). Besides, the MIC80 in experiment [3] came to 1.2 µM (≈ 0.435 µg/mL).
On to `Cc1cc(CCCCCOc2ccc(C3=NCCO3)cc2C=O)on1`, for which the MTL in the experiment on rhinovirus A2 [1] came out at 2.3 µM. Moreover, the MIC is > 2.3 µM with Human rhinovirus sp. and 1.4 µM (≈ 0.479 µg/mL) against rhinovirus A2 [2].
For `Cc1cc(CCCCCOc2ccc(C3=NCCO3)c(C)c2)on1`, the MTL in the experiment with rhinovirus A2 [1] was determined as 19 µM. The values for the MIC against Human rhinovirus sp. and in the experiment with rhinovirus A2 [2] were > 18 µM and 0.41 µM (≈ 0.135 µg/mL), respectively. In experiment [3], this compound displayed an MIC80 of 15 µM (≈ 4.93 µg/mL).
In the case of `Cc1cc(CCCCOc2ccc(C3=NCCO3)cc2Cl)on1`, in the experiment on rhinovirus A2 [1], the MTL was determined as 9.3 µM. For the same compound, the MIC against Human rhinovirus sp. came to 1 µM (≈ 0.335 µg/mL); in the experiment on rhinovirus A2 [2], 0.2 µM (≈ 0.067 µg/mL). The compound also came in with an MIC80 in experiment [3] of 3.6 µM (≈ 1.21 µg/mL).
For `Cc1cc(CCCCCOc2ccc(C3=NCCO3)c(Cl)c2)on1` the same measures were 25 µM, 6.5 µM (≈ 2.27 µg/mL), 0.4 µM (≈ 0.14 µg/mL) and 7 µM (≈ 2.44 µg/mL).
For the compound `Cc1cc(CCCCCOc2ccc(C3=NCCO3)cc2Cl)on1`, in the experiment with rhinovirus A2 [1], the MTL stood at 8.9 µM. Besides, the MIC came to 1 µM (≈ 0.349 µg/mL) with Human rhinovirus sp.; 2.4 µM (≈ 0.837 µg/mL) against rhinovirus B14; 0.06 µM (≈ 0.0209 µg/mL) in the experiment on rhinovirus A2 [4]; 0.07 µM (≈ 0.0244 µg/mL) in the experiment with rhinovirus A21; 0.1 µM (≈ 0.0349 µg/mL) with rhinovirus A22; 2.4 µM (≈ 0.837 µg/mL) in the experiment with rhinovirus A25. Moreover, the MIC in the experiment with rhinovirus A30 turned out to be 0.07 µM (≈ 0.0244 µg/mL); in the experiment with rhinovirus A41, 3.5 µM (≈ 1.22 µg/mL); against rhinovirus A50, 0.2 µM (≈ 0.0698 µg/mL); in the experiment with rhinovirus B6, 0.6 µM (≈ 0.209 µg/mL); in the experiment on rhinovirus A67, 0.23 µM (≈ 0.0802 µg/mL); with rhinovirus B86, 0.9 µM (≈ 0.314 µg/mL). Also, the MIC came to 0.03 µM (≈ 0.0105 µg/mL) in the experiment on rhinovirus A89; 0.2 µM (≈ 0.0698 µg/mL) in the experiment on rhinovirus A15; 1 µM (≈ 0.349 µg/mL) with Human rhinovirus 1A; 0.2 µM (≈ 0.0698 µg/mL) in the experiment with rhinovirus A1B; 0.06 µM (≈ 0.0209 µg/mL) in the experiment on rhinovirus A2 [2]. Also, the MIC80 in [3] came to 1 µM (≈ 0.349 µg/mL).
